This is an account of results in ChEMBL document CHEMBL1157060, “Antiviral and anti-inflammatory metabolites from the soft coral Sinularia capillosa” (J Nat Prod, 2010).

The source made the active and inactive calls. The rule behind the calls is not given here.

One may read the IC50 as the concentration needed to halve the response being measured.

In assay [1] the test system is RAW264.7. Put plainly: Antiinflammatory activity in mouse RAW264.7 cells assessed as inhibition of LPS-stimulated iNOS expression at 10 uM after 16 hrs by Western blot analysis relative to control. Format: functional. Put shortly: (§1)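 LPS-stimulated RAW 264.7 macrophages were treated with each compound at 10 µM. iNOS and COX-2 protein levels were measured by immunoblot, with β-actin also probed. Band intensity was expressed relative to the LPS-alone group, set at 100%. Data are mean ± SEM (n = 5), and significance versus LPS alone was set at P < 0.05. CAPE at 10 µM served as positive control.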
In general terms: Immunoblotting shows a protein as a band on a membrane.

The subject of a further assay is Salmonella enterica. Put plainly: Antibacterial activity against Salmonella enteritidis ATCC 13076 at 100 ug/ml after 24 hrs. The format is functional, organism-based. The note with it: Salmonella enterica subsp. enterica serovar Enteritidis.
For a further assay, the system named is A549. Put plainly: Cytotoxicity against human A549 cells after 2 days by MTT assay. The format is functional. Put shortly:
(§2)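 The value reported is the ED50 against each tumour cell line. Mithramycin was run as positive control.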
(Tetrazolium assays rely on reduction of a dye to a coloured formazan, in cell work by metabolically active cells.)

In another assay the test system is Serratia marcescens. Put plainly: Antibacterial activity against Serratia marcescens ATCC 25419 at 100 ug/ml after 24 hrs. The format is functional, organism-based.
The test system of a further assay is Klebsiella aerogenes. Briefly: Antibacterial activity against Enterobacter aerogenes ATCC 13048 at 100 ug/ml after 24 hrs. Format: functional, organism-based.
The test system of another assay is P388. Put plainly: Cytotoxicity against mouse P388 cells after 2 days by MTT assay. The format is functional. The note with it: for EC50: P388, 48 h, read-out: ED50 (the source's name). Put shortly: as §2
For assay [2], the system named is RAW264.7. Put plainly: Antiinflammatory activity in mouse RAW264.7 cells assessed as inhibition of LPS-stimulated COX2 expression at 10 uM after 16 hrs by Western blot analysis relative to control. The format is functional. Put shortly: as §1
Another assay concerns HT-29. Briefly: Cytotoxicity against human HT-29 cells after 2 days by MTT assay. Format: functional. Put shortly: as §2
The subject of the next assay is Shigella sonnei. Briefly: Antibacterial activity against Shigella sonnei ATCC 11060 at 100 ug/ml after 24 hrs. Format: functional, organism-based.
A further assay relates to Yersinia enterocolitica. Put plainly: Antibacterial activity against Yersinia enterocolitica ATCC 23715 at 100 ug/ml after 24 hrs. Format: functional, organism-based.
In the next assay the test system is Human betaherpesvirus 5. Put plainly: Antiviral activity against HCMV assessed as protection from virus-induced cytopathogenicity after 7 days by coulter counter. The format is functional, organism-based. The settings on record: Human betaherpesvirus 5, 168 h.

On to `C=C1CC[C@H](C)/C(C)=C\[C@H]2[C@H]1CC[C@]2(C)O`, for which the inhibition entry in the assay on RAW264.7 [1] and in the assay with RAW264.7 [2] was “inactive” in each case. For the same compound, the result in the assay on Salmonella enterica, in the assay on A549, with Serratia marcescens, in the assay with Klebsiella aerogenes, with P388 and in the assay on HT-29 was inactive. Besides, the outcome with Shigella sonnei and in the assay with Yersinia enterocolitica was inactive.
Regarding `C/C(=C\Cc1cc(O)c(C)cc1O)CC/C=C(\C)Cc1cc(C)co1`, the result in the assay on Salmonella enterica, in the assay on A549, in the assay with Serratia marcescens, in the assay with Klebsiella aerogenes, with P388 and with HT-29 was inactive. The outcome in the assay with Shigella sonnei and with Yersinia enterocolitica was inactive. Further, the inhibition result in the assay on RAW264.7 [2] is “inactive”. In the assay with Human betaherpesvirus 5, the IC50 was determined as 15 µM.
Consider `C=C/C(C)=C/CCC(C)Cc1cc(C(=O)O)co1` (stereo unspecified), for which the inhibition result in the assay on RAW264.7 [1] and with RAW264.7 [2] was “inactive” in each case. Besides, the result in the assay on Salmonella enterica, with A549, with Serratia marcescens, in the assay on Klebsiella aerogenes, in the assay on P388 and in the assay with HT-29 was inactive. Moreover, the result with Shigella sonnei and in the assay on Yersinia enterocolitica was inactive.
Regarding `CO[C@H](C(=O)[C@@H](O)[C@@H](C)O)[C@@H]1Cc2cc3cc(O[C@H]4C[C@@H](O[C@@H]5C[C@@H](O)[C@H](O)[C@@H](C)O5)[C@H](O)[C@@H](C)O4)c(C)c(O)c3c(O)c2C(=O)[C@H]1O[C@H]1C[C@@H](O[C@@H]2C[C@@H](O)[C@@H](O[C@@H]3C[C@](C)(O)[C@H](O)[C@@H](C)O3)[C@@H](C)O2)[C@H](O)[C@@H](C)O1` [PLICAMYCIN], the EC50 was 0.07 µM in the assay on A549 (A549, 48 h, read-out: ED50 (the source's name)); 0.06 µM in the assay on P388; 0.07 µM in the assay with HT-29 (HT-29, 48 h, read-out: ED50 (the source's name)).
Regarding `CC1=CC(=O)C(C/C=C(\C)CC/C=C(\C)CC/C=C(\C)CC[C@H](O)C(C)(C)O)=CC1=O` [CAPILLOQUINONE], the result with Salmonella enterica, in the assay with A549, with Serratia marcescens, in the assay with Klebsiella aerogenes, in the assay on HT-29 and in the assay on Shigella sonnei was inactive. Moreover, the outcome with Yersinia enterocolitica was inactive. The EC50 in the assay on P388 stood at 9.8 µM. For the same compound, the inhibition result in the assay with RAW264.7 [2] is “inactive”.
On to `C/C(=C\CC[C@]1(C)C=Cc2cc(O)c(C)cc2O1)Cc1cc(C)co1` [CAPILLOBENZOPYRANOL], for which the result with Salmonella enterica, in the assay on A549, in the assay on Serratia marcescens, with Klebsiella aerogenes, in the assay with HT-29 and with Shigella sonnei was inactive. Also, the outcome in the assay with Yersinia enterocolitica was inactive. The EC50 with P388 stood at 12.7 µM. Also, the inhibition entry in the assay with RAW264.7 [2] was “inactive”.
On to `C=CC(=C)C(CCC(C)Cc1cc(C(=O)OC)co1)OC(C)=O` (stereo unspecified), for which the inhibition entry in the assay with RAW264.7 [1] and in the assay on RAW264.7 [2] was “inactive” in each case. Moreover, the result with Salmonella enterica, in the assay on A549, in the assay with Serratia marcescens, in the assay on Klebsiella aerogenes, in the assay on P388 and in the assay with HT-29 was inactive. Besides, the outcome in the assay on Shigella sonnei and with Yersinia enterocolitica was inactive.
For `CC1(C)CC(O)C[C@@]2(C)OC(=O)C=C12` (stereo partly specified), the inhibition result in the assay on RAW264.7 [1] and in the assay on RAW264.7 [2] was “inactive” in each case. Besides, the outcome in the assay with Salmonella enterica, with A549, in the assay on Serratia marcescens, in the assay on Klebsiella aerogenes, in the assay on P388 and with HT-29 was inactive. Besides, the outcome in the assay with Shigella sonnei and in the assay with Yersinia enterocolitica was inactive.
In the case of `CC1=CC(=O)C(C/C=C(\C)CC/C=C(\C)Cc2cc(C)co2)=CC1=O`, the outcome in the assay with Salmonella enterica, with A549, in the assay with Serratia marcescens, in the assay on Klebsiella aerogenes, in the assay on P388 and with HT-29 was inactive. In addition, the outcome with Shigella sonnei and with Yersinia enterocolitica was inactive. The IC50 in the assay with Human betaherpesvirus 5 worked out at 5.9 µM.
With `CO[C@](C)(CC/C=C(\C)Cc1cc(C)co1)[C@@H]1Cc2cc(O)c(C)cc2O1` [CAPILLOBENZOFURANOL], the inhibition entry in the assay with RAW264.7 [1] and in the assay with RAW264.7 [2] was “inactive” throughout. For the same compound, the result in the assay on Salmonella enterica, in the assay on A549, in the assay on Serratia marcescens, in the assay with Klebsiella aerogenes, in the assay with P388 and in the assay with HT-29 was inactive. Also, the outcome in the assay on Shigella sonnei and in the assay on Yersinia enterocolitica was inactive. Also, in the assay with Human betaherpesvirus 5, the 50% inhibitory concentration (IC50) amounted to 13.5 µM.
